# Bioassay records as filed in PubChem BioAssay.
# Sampled rows, rich in hits. Any-hit rate of the full collection: about 2.3%.
# PGC1a acetyl inh = modulators of PGC1a acetylation; U2OS PGC1a acetylation, AlphaScreen anti-acetyl-lysine; with virally co-expressed GCN5 acetyltransferase; inhibition, % at 15.6 µM; 350,000 compounds, 0.17% hits;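 active = every replicate shows inhibition of at least 40%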;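 note: 0% = neutral control wells and 100% = positive control wells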
# FN deposit inh = fibronectin deposition inhibition; AH1F fibroblasts, Alexa488-fibronectin deposition fluorescence, overnight; inhibition, % at 12.6 µM; 350,000 compounds, 0.086% hits;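 active = mean inhibition across replicates of 30% or more, regardless of how many single replicates reach that level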;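 note: positive control wells lacked labelled fibronectin entirely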
#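 material = AH1F fibroblast monolayer depositing Alexa488-labelled fibronectin into matrix | amount = 10000 AH1F cells/well | buffer or medium = DMEM plus 2% serum, read in PBS | incubation = 1 h cell adhesion before compound, then overnight fibronectin incubation | detection = fluorescence at 485 nm excitation, 525 nm emission | evaluation = percent inhibition as loss of matrix-bound fibronectin fluorescence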
# PAX8 inh HTS = inhibitors of PAX8 transcriptional activity in RMG-I cells; RMG-I TPO-luciferase reporter, SteadyGlo, 24 h; inhibition, % at 12.6 µM; 360,000 compounds, 1.2% hits;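 active = mean replicate inhibition at least 60% with every replicate also reaching 60%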;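 note: luciferase light reporting Pax8 driven TPO promoter activity; plate controls were median of neutral control wells for no effect and mitoxantrone controls for full effect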
# EWS-Fli inh = blocks EWS/Fli oncoprotein-driven transcription; A673 NR0B1-luciferase reporter, viability-normalised; inhibition, % at 12.6 µM; 350,000 compounds, 0.67% hits; AID 651661;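 active = mean inhibition of at least 50% after viability correction, with every replicate also passing that limit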;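 note: firefly luciferase signal divided by Alamar Blue viability fluorescence both relative to DMSO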
# HIV Env fusion = inhibitors of HIV Env-mediated cell fusion. HeLa-JRFL Env/CEM21 cell fusion, luciferase. 360,000 compounds, 1.1% hits. AID 651610. inhibition, % at 12.3 µM;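 active = mean replicate inhibition score of at least 50 and every replicate individually at or above 50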;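 note: 0% = plate neutral controls and 100% = maraviroc near 300 nM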
# F508del corr = CFTR F508del correction in bronchial cells | CFBE cells, YFP halide quenching; stimulated with forskolin plus potentiator P3; % fluorescence drop versus neutral controls | activity (quench increase), % at 7.58 µM | 350,000 compounds, 0.36% hits;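 active = mean added fluorescence quench of at least 8% versus neutral control, with both replicates also reaching 8%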;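 note: cells transiently co-express mutant CFTR-F508del with the halide-sensitive YFP; corrector assay measuring rescue of mutant channel to the surface after 24 h compound exposure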
# DNA binding = small molecule DNA binding by fluorescence polarization. 640 compounds, 2% hits. shares compounds with EWS-Fli inh. salmon sperm DNA acridine orange fluorescence polarization. AC35, µM (top dose mostly 68 µM), without a hit: at the highest dose activity change, negative = DNA binding;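 active = fitted curve reaches a 35% signal fall AC35 below twice the sample's top valid tested dose, actives reach about 48 µM in these data; inactive = the rest, including activity in the rising direction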;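 note: lower polarization ratio signals compound binding to DNA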
# Numbers without * were called inactive; i = inactive; ? = inconclusive; . = not tested or not shown; ! = repeats disagree; [ ] = remark or other dose.
SMILES,PGC1a acetyl inh,FN deposit inh,PAX8 inh HTS,EWS-Fli inh,HIV Env fusion,F508del corr,DNA binding
O=C(O)[C@@H]1[C@@H](CO)[C@@H]2Cn3c(ccc(-c4cncnc4)c3=O)[C@@H]2N1C(=O)C1CCCC1,-1.7,.,.,-0.1,.,-2.1,.
C[C@H]1CN([C@@H](C)CO)C(=O)Cc2cc(N(C)C)ccc2O[C@H]1CN(C)Cc1ccccc1,9.3,.,-33.6,-13.7,7.8[16.7 µM],-0.9,.
Cc1cc(OCc2cc(C(=O)N3CCN(CC4CC4)CC3)no2)cc(C)c1Cl,9.2,-1.3,-4.9,-14.9,1.7,2.6,.
COc1ccc(C(=O)Nc2cccc(C(=O)N/N=C/c3ccc(OC)cc3OC)c2)cc1,.,-8.9,39.5,53.6*,15.1,-0.1,8.3%
C[C@@H]1CN([C@H](C)CO)C(=O)c2cc(C#CCc3ccccc3)cnc2O[C@@H]1CN(C)Cc1cccc(F)c1,-17.2,-20.7,.,56.4*,.,2.4,-7.2%
C[C@H]1CN([C@@H](C)CO)C(=O)c2cc(N(C)C)ccc2O[C@@H]1CN(C)Cc1ccc(C(=O)Nc2ccccc2N)cc1,-22.0,.,59.4,65.0*,-27.9[16.7 µM],-1.8,-3.5%
Nc1nc(=S)c2ncn([C@@H]3O[C@H](CO)[C@@H](O)[C@H]3O)c2[nH]1,5.9,3.7,97.3*,52.6*,38.1,-7.9,-13.2%
CCOc1ccc(/C=C2\CCc3ccccc3C2=O)cc1,.,5.2,-24.4,70.0*,4.6,2.4,-7.1%
C[C@@H]1CN([C@H](C)CO)C(=O)CCCn2nncc2CO[C@H]1CN(C)Cc1ccc(Oc2ccccc2)cc1,-2.1,21.5,115.7*!,70.1*!,17.0,2.8,-12.4%
COc1cccc(Sc2ccccc2/C=N/NC(N)=O)c1,-9.9,9.5,31.7,53.8*,-46.3,8.8*,-13.7%
CCC1=Nc2cc(C(=O)NCC3CCCO3)ccc2Sc2ccc(Br)cc21 (stereo not drawn),7.0,0.0,29.0,55.4*,-21.8,4.0,-21.8%
O=C1/C(=C\c2ccccc2)CN(C(=O)CCN2CCCCC2)C/C1=C/c1ccccc1,.,9.5,-4.4,79.7*,i,-14.7,1.3%
COc1ccc(C/C(N)=N/OC(C)=O)cc1OC,.,.,10.0,82.9*,-14.0,.,-5.1%
C[C@@H]1CN([C@@H](C)CO)C(=O)Cc2cc(NC(=O)Nc3ccc(C(F)(F)F)cc3)ccc2O[C@@H]1CN(C)Cc1ccc(C(=O)Nc2ccccc2N)cc1,-3.3,.,.,55.2*,-32.9[16.7 µM],5.8,-4.3%
C[C@H]1CN([C@@H](C)CO)C(=O)c2cc(NC(=O)C3CCCCC3)ccc2O[C@H]1CN(C)Cc1ccc(C(=O)Nc2ccccc2N)cc1,-6.3,.,.,51.8*,-25.7[16.7 µM],-0.7,-7.2%
C[C@@H]1CN([C@H](C)CO)C(=O)c2cc(NC(=O)Cc3ccccc3)ccc2O[C@@H](C)CCCCO[C@H]1CN(C)Cc1ccc2c(c1)OCO2,-6.8,.,2.1,0.9,11.9[16.7 µM],1.6,.
Cc1ccc(NC(=O)N2CCc3ccccc32)cc1,1.6,-1.5,-101.6,.,i,.,.
C[C@@H]1CN([C@H](C)CO)C(=O)Cc2cc(NC(=O)Nc3cccc4ccccc34)ccc2O[C@H]1CN(C)C,8.8,.,-13.6,.,.,1.8,.
CO[C@@H]1CC[C@@H]2CCOc3c(C#N)cccc3C(=O)N(C)[C@H](C)C(=O)N(C)C[C@@H]1O2,7.4,6.7,13.8,10.6,-5.8[16.7 µM],1.4,.
CC1(C)CC(O)CC(C)(C)N1CC(O)COCc1ccccc1 (stereo not drawn),15.7,3.5,-1.7,4.6,-19.5,0.2,.
O=c1ccc2ccccc2c2ccccc12,.,9.7,88.4*,63.0*,-3.2,1.5,-11.9%
COc1ccccc1-c1ccc(OCCCN2CCC(C(O)(c3ccccc3)c3ccccc3)CC2)cc1,.,5.1,96.4*,70.6*,97.4*,2.6,-15.4%
CC(C)NC(=O)N(C)C[C@H]1Oc2ncc(C#CC3CCCCC3)cc2C(=O)N([C@H](C)CO)C[C@H]1C,-11.8,-5.0,.,-4.1,22.1[16.7 µM],0.8,.
Cc1cccc(N2CCN(C3C(=O)Nc4ccccc4-n4nnnc43)CC2)c1C (stereo not drawn),.,3.7,31.2,53.8*,6.7,1.5,4.6%
O=C(CN1C(=O)c2ccccc2S1(=O)=O)c1ccc(F)cc1,-6.3,-4.0,55.3,65.7*,?,4.5,-5.6%
SMILES,PGC1a acetyl inh,FN deposit inh,PAX8 inh HTS,EWS-Fli inh,HIV Env fusion,F508del corr,DNA binding
C[C@H]1CN([C@@H](C)CO)C(=O)c2cc(NS(=O)(=O)c3ccccc3)ccc2O[C@@H]1CN(C)C(=O)Nc1cccc2ccccc12,2.0,.,1.5,-3.1,2.6[16.7 µM],-0.3,.
O=C(Nc1ccc(F)cc1)N[C@@H]1CC[C@H](CCNS(=O)(=O)c2ccccc2F)O[C@H]1CO,-21.9,.,.,31.5,?,-0.9,.
N#C[C@@H]1[C@H](c2ccc(C3=CCCCC3)cc2)[C@H](CO)N1S(=O)(=O)c1cccc(F)c1,1.8,-5.7,-12.2,-17.7,-29.0[16.7 µM],-1.8,.
C[C@H]1CN(C)C(=O)c2cccc(NS(C)(=O)=O)c2O[C@@H]1CN(C)S(C)(=O)=O,.,-10.6,.,.,.,.,.
Cc1ccc(Cc2c(-c3ccco3)nc3c(C)cc(Br)cn23)cc1,6.9,4.9,34.0,54.4*,8.5,-0.6,12.8%
CCCC#Cc1ccc2c(c1)O[C@H](CN(C)C)[C@@H](C)CN([C@H](C)CO)S2(=O)=O,-16.4,-1.9,-13.3,9.7,-2.9[16.7 µM],-1.9,.
COc1ccc(NC(=O)Nc2ccc3c(c2)[C@@H]2C[C@H](CC(=O)N[C@@H](C)c4ccccc4)O[C@H](CO)[C@@H]2O3)cc1,-2.1,-31.3,.,-1.5,.,1.5,.
Cc1cc(C)c2oc(-c3cccc(N)c3)nc2c1,1.0,5.3,-117.7,-78.0,-380.2,-0.1,.
C[C@@H]1CN([C@@H](C)CO)C(=O)Cc2cc(N(C)C)ccc2O[C@@H]1CN(C)Cc1ccccc1,-5.7,.,20.9,54.8*,-49.9[16.7 µM],10.3*,-10.2%
O=C(Nc1ccc(F)cc1)N1CCCCN2[C@@H](CO)[C@H](c3ccc(C4=CCCCC4)cc3)[C@@H]2C1,-1.1,3.0,54.3,51.6*,.,-1.0,-0.5%
